pIC50: −log10 of the molar value. Some results are limits rather than exact numbers.

The test system of data set [1] is PANC-1. Put plainly: Cytotoxicity against human PANC-1 cells assessed as inhibition of cell growth incubated for 72 hrs by MTT assay. Particulars: PANC-1, 72 h. It is filed as functional, cell-based. Summed up: (§1)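 Cells seeded per well (HT-29 4500, PANC-1 4000, SK-MEL-28 3200, A375 1200, A549 2500, H2170 and BJ 10 000) and left 24 h. They were then exposed to increasing concentrations for 72 h and incubated 1 h with MTT 0.5 mg mL−1. Formazan was dissolved in DMSO and absorbance read at 550 nm. IC50 from three independent experiments. Final DMSO ≤0.5%.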
For orientation: Formazan colour is commonly taken as a measure of viable cells.

Data set [2] deals with HT-29. In words: Cytotoxicity against human HT-29 cells assessed as inhibition of cell growth incubated for 72 hrs by MTT assay. It is filed as functional, cell-based. The following applies: HT-29, 72 h. Summed up: as §1
A further data set relates to A-375. Put plainly: Cytotoxicity against human A-375 cells assessed as inhibition of cell growth incubated for 72 hrs by MTT assay. It is filed as functional, cell-based. The following applies: A-375, 72 h. The essentials:
as §1

The next data set deals with SK-MEL-28. In words: Cytotoxicity against human SK-MEL-28 cells assessed as inhibition of cell growth incubated for 72 hrs by MTT assay. It is filed as functional, cell-based. The following applies: SK-MEL-28, 72 h. Summed up: as §1
The subject of a further data set is A549. Put plainly: Cytotoxicity against human A549 cells assessed as inhibition of cell growth incubated for 72 hrs by MTT assay. It is filed as functional, cell-based. Particulars: A549, 72 h. Summed up: as §1
The subject of a further data set is NCI-H2170. Put plainly: Cytotoxicity against human NCI-H2170 cells assessed as inhibition of cell growth incubated for 72 hrs by MTT assay. Format: functional, cell-based. The following applies: NCI-H2170, 72 h. Summed up:
as §1

A short description of data set [3]: Cytotoxicity against human BJ cells assessed as inhibition of cell growth incubated for 72 hrs by MTT assay. It is filed as toxicity, cell-based. The essentials:
as §1

Data set [4] is described as follows: Selectivity index, ratio of IC50 for cytotoxicity against human BJ cells to IC50 for cytotoxicity against human PANC-1. The following applies: BJ cells and PANC-1 cells, read-out: Ratio IC50. It is filed as toxicity, cell-based. Summed up:
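Selectivity index: BJ fibroblast IC50 over PANC-1 IC50, both from the 72 h MTT assay with 24 h pre-seeding (10 000 and 4000 cells/well). IC50 from three independent experiments.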

The test system of data set [5] is PANC-1. In words: Potency index, ratio of Arjunolic acid IC50 to test compound IC50 for cytotoxicity against human PANC-1 cells assessed as inhibition of cell growth incubated for 72 hrs by MTT assay. Format: functional. The essentials:
(§2)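 Potency index: arjunolic acid IC50 divided by derivative IC50 from the 72 h MTT assay on HT-29 (4500 cells/well) or PANC-1 (4000 cells/well). IC50 from three independent experiments.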

For data set [6], the system named is HT-29. In words: Potency index, ratio of Arjunolic acid IC50 to test compound IC50 for cytotoxicity against human HT-29 cells assessed as inhibition of cell growth incubated for 72 hrs by MTT assay. Format: functional. Summed up: as §2

The pIC50 is −log10 of the IC50, conventionally taken in molar units. Regarding `CCCCOC(=O)[C@]12CCC(C)(C)C[C@H]1C1=CC[C@@H]3[C@@]4(C)C[C@@H](O)OC[C@](C)(C=O)[C@@H]4CC[C@@]3(C)[C@]1(C)CC2`, the figures for the pIC50 in the data set on PANC-1 [1] and in the data set with HT-29 [2] were 5.34 and 5.35, respectively.

As for `COC(=O)[C@]12CCC(C)(C)C[C@H]1C1=CC[C@@H]3[C@@]4(C)C(C=O)=C[C@@](C)(CO)[C@@H]4CC[C@@]3(C)[C@]1(C)CC2`, the negative-log IC50 (pIC50) in the data set with PANC-1 [1] is 6.09; with HT-29 [2], 6.06; in the data set on A-375 it was 6.07; in the data set with SK-MEL-28, 6.07; in the data set on A549, 5.91; in the data set on NCI-H2170 it was 5.68.

The term IC50 denotes the midpoint of a concentration-inhibition curve. `CCCCOC(=O)[C@]12CCC(C)(C)C[C@H]1C1=CC[C@@H]3[C@@]4(C)C(C=O)=C[C@@](C)(CO)[C@@H]4CC[C@@]3(C)[C@]1(C)CC2`: the negative logarithm of the IC50 (pIC50) in the data set on PANC-1 [1] was 6.37; with HT-29 [2], 6.26; with A-375, 6.26; with SK-MEL-28 it was 6.35; with A549, 6.24; in the data set on NCI-H2170 it was 5.89. For the same molecule, the IC50 at 72 h in data set [3] came to 2.79 µM. In addition, in data set [4], the selectivity ratio is 6.5.

As for `C=CCOC(=O)[C@]12CCC(C)(C)C[C@H]1C1=CC[C@@H]3[C@@]4(C)C[C@@H](O)OC[C@](C)(C=O)[C@@H]4CC[C@@]3(C)[C@]1(C)CC2`, the pIC50 was 5.31 with PANC-1 [1] and 5.36 with HT-29 [2].

Regarding `CCOC(=O)[C@]12CCC(C)(C)C[C@H]1C1=CC[C@@H]3[C@@]4(C)C[C@@H](O)[C@H](O)[C@@](C)(CO)[C@@H]4CC[C@@]3(C)[C@]1(C)CC2`, the pIC50 with PANC-1 [1] is 4.69; in the data set with HT-29 [2], 4.94. Also, the “Ratio IC50” value in the data set with PANC-1 [5] came out at 2.7; in the data set with HT-29 [6], 3.1.

As to `CCNC(=O)[C@]12CCC(C)(C)C[C@H]1C1=CC[C@@H]3[C@@]4(C)C[C@@H](O)OC[C@](C)(C=O)[C@@H]4CC[C@@]3(C)[C@]1(C)CC2`, in the data set on PANC-1 [1], the pIC50 is 4.66.

As for `CC1(C)CC[C@]2(C(N)=O)CC[C@]3(C)C(=CC[C@@H]4[C@@]5(C)C[C@@H](O)OC[C@](C)(C=O)[C@@H]5CC[C@]43C)[C@@H]2C1`, the negative logarithm of the IC50 (pIC50) in the data set on PANC-1 [1] is 4.53.

Take `CCNC(=O)[C@]12CCC(C)(C)C[C@H]1C1=CC[C@@H]3[C@@]4(C)C[C@@H](OC(C)=O)[C@H](OC(C)=O)[C@@](C)(COC(C)=O)[C@@H]4CC[C@@]3(C)[C@]1(C)CC2`: the pIC50 in the data set with PANC-1 [1] was 6.20; in the data set with HT-29 [2], 5.93. In addition, the Ratio IC50 with PANC-1 [5] came to 89.

In the case of `CC1(C)CC[C@]2(C(=O)O)CC[C@]3(C)C(=CC[C@@H]4[C@@]5(C)C[C@@H](O)OC[C@](C)(C=O)[C@@H]5CC[C@]43C)[C@@H]2C1`, the pIC50 in the data set with PANC-1 [1] and in the data set on HT-29 [2] was less than 4.52 in each case.

On to `CCCCOC(=O)[C@]12CCC(C)(C)C[C@H]1C1=CC[C@@H]3[C@@]4(C)C[C@@H](O)[C@H](O)[C@@](C)(CO)[C@@H]4CC[C@@]3(C)[C@]1(C)CC2`, for which the pIC50 in the data set with PANC-1 [1] is 4.69; with HT-29 [2], 4.86. Besides, the “Ratio IC50” value with PANC-1 [5] and with HT-29 [6] was 2.7 each time.

On to `CNC(=O)[C@]12CCC(C)(C)C[C@H]1C1=CC[C@@H]3[C@@]4(C)C[C@@H](O)[C@H](O)[C@@](C)(CO)[C@@H]4CC[C@@]3(C)[C@]1(C)CC2`, for which the negative logarithm of the IC50 (pIC50) in the data set on PANC-1 [1] and in the data set with HT-29 [2] was less than 4.52 each time.

With `CCNC(=O)[C@]12CCC(C)(C)C[C@H]1C1=CC[C@@H]3[C@@]4(C)C[C@@H](O)[C@H](O)[C@@](C)(CO)[C@@H]4CC[C@@]3(C)[C@]1(C)CC2`, the pIC50 is 4.56 in the data set on PANC-1 [1] and 4.59 in the data set on HT-29 [2].

Consider `CC1(C)CC[C@]2(C(N)=O)CC[C@]3(C)C(=CC[C@@H]4[C@@]5(C)C(C=O)=C[C@@](C)(CO)[C@@H]5CC[C@]43C)[C@@H]2C1`, for which the pIC50 was 5.43 in the data set with PANC-1 [1] and 5.24 in the data set with HT-29 [2].

With `CC1(C)CC[C@]2(C(N)=O)CC[C@]3(C)C(=CC[C@@H]4[C@@]5(C)C[C@@H](O)[C@H](O)[C@@](C)(CO)[C@@H]5CC[C@]43C)[C@@H]2C1`, the pIC50 in the data set with PANC-1 [1] and in the data set with HT-29 [2] was less than 4.52 each time.

On to `CCNC(=O)[C@]12CCC(C)(C)C[C@H]1C1=CC[C@@H]3[C@@]4(C)C(C=O)=C[C@@](C)(CO)[C@@H]4CC[C@@]3(C)[C@]1(C)CC2`, for which the pIC50 in the data set with PANC-1 [1] was 5.38; in the data set on HT-29 [2], 5.46.

Consider `CC(=O)OC[C@@]1(C)[C@@H]2CC[C@]3(C)[C@H](CC=C4[C@@H]5CC(C)(C)CC[C@]5(C(N)=O)CC[C@]43C)[C@@]2(C)C[C@@H](OC(C)=O)[C@@H]1OC(C)=O`, for which the negative-log IC50 (pIC50) with PANC-1 [1] was 5.44; in the data set with HT-29 [2], 4.72. Besides, the “Ratio IC50” value in the data set with PANC-1 [5] is recorded as 15.

With `CCOC(=O)[C@]12CCC(C)(C)C[C@H]1C1=CC[C@@H]3[C@@]4(C)C[C@@H](O)OC[C@](C)(C=O)[C@@H]4CC[C@@]3(C)[C@]1(C)CC2`, the figures for the pIC50 in the data set on PANC-1 [1] and with HT-29 [2] were 5.15 and 5.17, respectively.

For `CNC(=O)[C@]12CCC(C)(C)C[C@H]1C1=CC[C@@H]3[C@@]4(C)C[C@@H](O)OC[C@](C)(C=O)[C@@H]4CC[C@@]3(C)[C@]1(C)CC2`, the pIC50 in the data set on PANC-1 [1] was 4.78; with HT-29 [2], 4.59.

On to `CNC(=O)[C@]12CCC(C)(C)C[C@H]1C1=CC[C@@H]3[C@@]4(C)C(C=O)=C[C@@](C)(CO)[C@@H]4CC[C@@]3(C)[C@]1(C)CC2`, for which the figures for the pIC50 in the data set with PANC-1 [1] and with HT-29 [2] were 5.62 and 5.13, respectively.

For `COC(=O)[C@]12CCC(C)(C)C[C@H]1C1=CC[C@@H]3[C@@]4(C)C[C@@H](O)[C@H](O)[C@@](C)(CO)[C@@H]4CC[C@@]3(C)[C@]1(C)CC2`, the results for the pIC50 in the data set with PANC-1 [1] and in the data set with HT-29 [2] were 4.71 and 4.78, respectively. Moreover, the “Ratio IC50” value is recorded as 2.7 with PANC-1 [5] and 2.2 in the data set with HT-29 [6].

As for `CC1(C)CC[C@]2(C(=O)O)CC[C@]3(C)C(=CC[C@@H]4[C@@]5(C)C(C=O)=C[C@@](C)(CO)[C@@H]5CC[C@]43C)[C@@H]2C1`, the pIC50 is 5.28 in the data set with PANC-1 [1] and 5.24 in the data set with HT-29 [2].

For the molecule `CC(=O)OC[C@@]1(C)[C@@H]2CC[C@]3(C)[C@H](CC=C4[C@@H]5CC(C)(C)CC[C@]5(C(=O)O)CC[C@]43C)[C@@]2(C)C[C@@H](OC(C)=O)[C@@H]1OC(C)=O`, the negative logarithm of the IC50 (pIC50) in the data set with PANC-1 [1] was 4.83; in the data set with HT-29 [2], 4.91.

With `CNC(=O)[C@]12CCC(C)(C)C[C@H]1C1=CC[C@@H]3[C@@]4(C)C[C@@H](OC(C)=O)[C@H](OC(C)=O)[C@@](C)(COC(C)=O)[C@@H]4CC[C@@]3(C)[C@]1(C)CC2`, the pIC50 with PANC-1 [1] is 6.03; in the data set with HT-29 [2] it was 4.78. The Ratio IC50 with PANC-1 [5] is 60.

As for `COC(=O)[C@]12CCC(C)(C)C[C@H]1C1=CC[C@@H]3[C@@]4(C)C[C@@H](O)OC[C@](C)(C=O)[C@@H]4CC[C@@]3(C)[C@]1(C)CC2`, the values for the negative-log IC50 (pIC50) in the data set on PANC-1 [1] and in the data set with HT-29 [2] were 5.17 and 5.25, respectively.

In the case of `CC1(C)CC[C@]2(C(=O)O)CC[C@]3(C)C(=CC[C@@H]4[C@@]5(C)C[C@@H](O)[C@H](O)[C@@](C)(CO)[C@@H]5CC[C@]43C)[C@@H]2C1` [ARJUNOLIC ACID], the negative-log IC50 (pIC50) is 4.25 with PANC-1 [1] and 4.44 in the data set on HT-29 [2].

`C=CCOC(=O)[C@]12CCC(C)(C)C[C@H]1C1=CC[C@@H]3[C@@]4(C)C[C@@H](O)[C@H](O)[C@@](C)(CO)[C@@H]4CC[C@@]3(C)[C@]1(C)CC2`: the pIC50 in the data set on PANC-1 [1] is 4.72; in the data set on HT-29 [2], 4.89. The figures for the Ratio IC50 in the data set on PANC-1 [5] and in the data set on HT-29 [6] were 3 and 2.8, respectively.

For `C=CCOC(=O)[C@]12CCC(C)(C)C[C@H]1C1=CC[C@@H]3[C@@]4(C)C(C=O)=C[C@@](C)(CO)[C@@H]4CC[C@@]3(C)[C@]1(C)CC2`, the pIC50 is 6.08 in the data set with PANC-1 [1]; 6.26 in the data set with HT-29 [2]; 6.23 with A-375; 6.28 in the data set with SK-MEL-28; 6.09 in the data set on A549; 5.82 in the data set on NCI-H2170.

The record behind these values is ChEMBL document CHEMBL5230168, “Design, synthesis, and biological evaluation of new arjunolic acid derivatives as anticancer agents” (RSC Med Chem, 2023).
